# From the EternaBench riboswitch data
# Tested on: MS2 coat protein
# Assay: apparent Kd, MS2 coat protein; higher = weaker binding; RNA-MaP array; FMN 200 µM where present
# Procedure, shortened: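 Apparent Kd: the median of filtered binding-curve fits from single clusters. Designs were transcribed on Illumina sequencing-chip clusters by stalled E. coli RNA polymerase and titrated with SNAP-549-labelled MS2 coat protein from 0.7 or 1.5 nM, doubling to 3 µM, in 100 mM Tris-HCl pH 7.5, 80 mM KCl, 4 mM MgCl2, BSA, DTT, yeast tRNA and Tween-20. Each series ran without and then with constant ligand, and green signal was normalised to red-channel RNA signal and control-cluster median Fmax.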
# [1] = designed as: OFF switch for flavin mononucleotide, no ligand
# [2] = ligand present: flavin mononucleotide, designed as: OFF switch for flavin mononucleotide
# [3] = designed as: ON switch for flavin mononucleotide, no ligand
# [4] = ligand present: flavin mononucleotide, designed as: ON switch for flavin mononucleotide
Sequence,apparent Kd [1],apparent Kd [2],apparent Kd [3],apparent Kd [4]
AAAAAUGGAGGAUAUACAUGAGGAUCACCCAUGUGUGGCUAUACUAUGUGCUCUUCAGGUAGAAGGCCAAAAAA,42.6 nM,201 nM,,
GUAGCUAUUAUUAUACAUGAGGAUCACCCAUGUUACAUGUGUAAGGAUAUUGAAGUUUUUAUAAUCAAGAAGGUACUAUGCUAC,,,16.8 nM,9.2 nM
GAUUAGUGAGGAUAUGGUAAAGAUAAGAUGAUGAAAGAACUCCAGAAGGCACAUGAGGAUCACCCAUGUAGUAU,17.4 nM,21.6 nM,,
AAAGGCCGAGGAUAUACAUGAGGAUCACCCAUGUGGACUCUGCAGAAUUGAUACCUAGGUAGAAGGUGGACCGG,14.9 nM,15.2 nM,,
UACGCCUAGGAGAAGGGCCCACUAUAGGGUAAAUGCUGUUCUCACAUGAGGAUCACCCAUGUGCGGCAGGAUAUCCACGCGUAC,8.25 nM,39 nM,,
AGUCAUACAGGAUAUACAUGAGGAUCACCCAUGUAAAUCCUAAAAAGAAAAACCUCUUGUAGAAGGGUAUGACA,14.3 nM,16.3 nM,,
UUACUAUUGCAGAAGGCUAAAUAAUAUAUAAAUGGAGGAUAUGCAACAUGAGGAUCACCCAUGUUUCACCCAUAUGAGGAUCAC,7.7 nM,9.14 nM,,
AAAUUGCUAGAGGAUAUCGGAUAGGAUCUAUUGCGAGAAGGUUGGACAUGAGGAUCACCCAUGUUCUGUUGGGA,25.8 nM,25.8 nM,,
ACAAGGCAUGUAGGAUAUCCAUUGCGUCGCGAUGGAGAAGGACAACACACAUGAGGAUCACCCAUGUGAUCACCCAUGUCGUGU,356 nM,418 nM,,
UGGUACAUCGGAGGAUAUCGUGUGUAAACAUGAGGAUCACCCAUGUCAUACGAGAGUAUGUAGAUCGAGAAGGCCGAUGUACCU,,,16.7 nM,16.2 nM
UAUAUAUAGUAAGGAUAUGUAUUAAUUUUGUAAACAGAAGGUACUGACAUGAGGAUCACCCAUGUUUUAGUGUGGGCAUGUAGA,130 nM,208 nM,,
UUCGAGUAGCAAGGAUAUCUUAUUUAGAUUUUAAGAGAAGGUGCUUCACAGCUACAUGAGGAUCACCCAUGUCUUUCUUCUUAU,,,35.6 nM,26.3 nM
UAUGCGAGAGGAUAUACAUGAGGAUCACCCAUGUGUCCGACACAAUUCAGUUGCAUAUGUAGAAGGCUUGCGAC,14.4 nM,19.6 nM,,
GGUACCAACACAGGAUAUCCUAUCCUUUGGGUAGGAGAAGGGUGAAACAUGAGGAUCACCCAUGUGGUGCCAGGGCGUGAGCCC,,,1230 nM,206 nM
GGAUUACAUGAGGAUCACCCAUGUGAGGAUAUCGAUGUCCUCAAUCAAGUGCGGGACUCGAGAAGGCACUUGGA,70.3 nM,30.9 nM,,
GACUGCUGAGGAUAUACAUGAGGAUCACCCAUGUGCUUCAGCUACGAGAGUAGCAUUGGUAGAAGGUAGUAGUC,12.1 nM,22.1 nM,,
CGCUAGUCAGGAUAUACGAACAUGUCAAAAGACGUGAAGGGACAUGAGGAUCACCCAUGUAGAAGGGACUAGCU,27 nM,182 nM,,
UCGAUGCUAGGAUAUACUUAUAAAACCACUGUAGAGUCCUCACAUGAGGAUCACCCAUGUAGAAGGAGCAUCUA,25.9 nM,46.4 nM,,
AACGCAUGUGGAGGAUAUGCAGUUAACAUAAGCGCAGAAGGCCACAUGAGGAUCACCCAUGUCCGGCAUUAGCCGAUGUUGAUC,509 nM,114 nM,,
UUUAUAAAUUAGAAGGCGAGAUGAAUUACAAUAGACAUGAGGAUCACCCAUGUGUAUUCAUGUCUUGAGGAUAUAGUCAUAUAU,,,118 nM,58.1 nM
AGAUUUGUACAUGAGGAUCACCCAUGUUAAUAGGUGGUUGUCAGAAGGCAUUAAUAGAGAUUUAAUGAGGAUAUGAAUUUACAA,,,1420 nM,1040 nM
GUAUCGUGAGGAUAUCAUGAUUGACUUUUGUUUUGUCAGCGUGAGAAGGCACAUGAGGAUCACCCAUGUGAUUA,22.3 nM,52.9 nM,,
CCUGAGUGUCUAGGAUAUGCAUACCCGAGCUUUGCAGAAGGAGACAUGAGGAUCACCCAUGUGGACUUGGCAGGUCUCGCACCA,5.91 nM,7.59 nM,,
GCGUAAGUCACAGGAUAUCCAACAUGAGGAUCACCCAUGUAAAAGUGCCGCACUAGAAUGCGACUGGAGAAGGGUGAUUCGUCG,,,50.3 nM,27.5 nM

Sequence,apparent Kd [1],apparent Kd [2],apparent Kd [3],apparent Kd [4]
CUAUGCCGAACAGGAUAUUCGAUCAAAAGGAUAGAAGAAGGGUUACAUGAGGAUCACCCAUGUAUGCACAUGAGGAUCCCUUAA,255 nM,296 nM,,
GCUCACCGUCAGAAGGUACUUAAAAGUUGUGAGUAAGGAUAUGACAUGAGGAUCACCCAUGUAAACGUGGACUUUCACAUACAU,13.5 nM,59.1 nM,,
AAAAAACAUGAGGAUCACCCAUGUAAAAAAAAUAGAGGAUAUGGGUGAUCCAAAAAAAAACCAGAAGGCUAAAAAA,,,18.2 nM,16.6 nM
AUGCCUUAUGUAGGAUAUGCAUAGAGUUGCUAUGCAGAAGGACAUGAGGAUCACCCAUGUAUGUAUACCUUACAUAUCUGGCAU,8.34 nM,30.8 nM,,
AACAUGUCAGGAUAUGACUAAGGUGCUCGGUUGAGCCCUUAUCAGAAGGGACAUGAGGAUCACCCAUGUUCCGA,17.8 nM,21.1 nM,,
CCAGUGUAAGGAUAUGACAAUGGUAUCUUCGGAUACCAUUGUCAGAAGGUACAUGAGGAUCACCCAUGUAACAC,16.6 nM,26.5 nM,,
UGUAUGGACAGAGGAUAUACGGAUAGGAUCUACUAUCUUCCUUAAAUAACAUGAGGAUCACCCAUGUAGAAGGCUGUCCAUACU,19 nM,74.7 nM,,
UCGUUAUAUGAAGGAUAUACUUAACAUGAGGAUCACCCAUGUGGUGUUGUGAGUGAGUGAGUUUAGUAGAAGGUCAAUUCUUUU,212 nM,214 nM,,
ACGUCGAGCCAGAAGGCAACAUGAGGAUCACCCAUGUAGUCCGGCUCGUGUUGAGGAUAUGGCACCCGCGCUGAAGGCGCAGGU,5.43 nM,7.55 nM,,
GGGUACAGCGGAGGAUAUCAUGUAAAUACAUGAGGAUCACCCAUGUCGAUGGAGACAUCGGAGAUUGAGAAGGCCGAUGUACCG,,,173 nM,9.99 nM
AGUUUUGUACAUGAGGAUCACCCAUGUUAAUAUGUGGUAGUCAGAAGGCAUUGUUAGUGUUUAUAUGAGGAUAUGAUUAGGCAG,,,46.6 nM,24.6 nM
UUUUAACAUGAGGAUCACCCAUGUGAGGAUAUCGAAAUUUAUAUUUAUAUUAAUAUAUCGAGAAGGCACAUUUU,99 nM,144 nM,,
CAUCUCUAUGUAGGAUAUAGGACAACAACAGCACUAGAAGGACAUGAGGAUCACCCAUGUACACUACUCGCGUCAUCGUCUCGC,6.01 nM,6.22 nM,,
CUAUAUAAUACCUCAUGUACAUGAGGAUCACCCAUGUUAACAAAGGAUAUAUUUAUAUUAAUAAAGUAGAAGGUUGUACUAUUU,19.5 nM,17.1 nM,,
UUAUGUUAUGUAGGAUAUCACUUUAAUUGAUUAAUAUAUGAAUAUUGAAUUUGAGAAGGACAUUUACAUGAGGAUCACCCAUGU,16.2 nM,13.6 nM,,
CCGAUACGAGGAUAUACAUGAGGAUCACCCAUGUAGUGGACCGAGCGUCGGUGUCUCAGUAGAAGGCGUUAAGA,16.2 nM,17.3 nM,,
ACAUAAAUUCGAGGAUAUCGGUGAUAUAAUUUACGAGAAGGCGAUAAAAGUUAUAAACUUAUAGACAUGAGGAUCACCCAUGUA,,,31 nM,30.6 nM
AAGGAACAUGAGGAUCACCCAUGUGAGGAUAUGUGAGAAGGAUUUGAGAAGGAGAGGGACAGAAGGCACUAGGA,46.9 nM,41.8 nM,,
UUUCCACAUGAGGAUCACCCAUGUCAGGAUAUUAGAUCUAUUUAUACAUAUAAUUAUUUAAGAAGGGACACUAA,18.1 nM,16.9 nM,,
ACACAUGUCCGAGGAUAUCUGAGAUCAUUUUCAAGAGAAGGCGGACAUGAGGAUCACCCAUGUCUCUCCUCAUCAACUCCAAAU,8.06 nM,49.2 nM,,
AUCAGCACGUCAGGAUAUACGUCACUGCGUCAGCAGUGUGGUAAGAUCACAUGAGGAUCACCCAUGUAGAAGGGACGAGCUGAU,14.1 nM,317 nM,,
UUACUAUUGGAGAAGGGUCGAUCAUAUAGAAUGGCAGGAUAUCCAACAUGAGGAUCACCCAUGUUUCACCCAUAUGAGGAUCAC,116 nM,44.9 nM,,
GCGAAUUAGUGAGGAUAUACAUAAUUUAUAACUGUAGAAGGCACAAUCCUCAAGACAUGAGGAUCACCCAUGUGGUAUUACGCU,151 nM,911 nM,,
CCUUCAGCGAACGAUACGAAUGGACAUGAGGAUCACCCAUGUAGAAGGACAGGAGAAUAACGACUGUAGGAUAUACAUUUAGUG,22.3 nM,28.6 nM,,
